# Compounds with a hit are over-represented: about 2.5% of the library has one in this group of screens.
# ERAP1 HTS inh – ERAP1 (human) enzyme inhibition; inhibition, % at 10.7 µM; recombinant ERAP1, Leu-AMC fluorescence, 60 min; Q9NZ08; 340,000 compounds, 0.15% hits;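 active = mean replicate inhibition of at least 30%, or all replicates individually reaching that 30% level; inactive = mean below 30% and not every replicate reaching it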;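 note: 0% = neutral control wells and 100% = L-leucinethiol positive control wells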
# Target sequence (Q9NZ08 whole entry, looked up): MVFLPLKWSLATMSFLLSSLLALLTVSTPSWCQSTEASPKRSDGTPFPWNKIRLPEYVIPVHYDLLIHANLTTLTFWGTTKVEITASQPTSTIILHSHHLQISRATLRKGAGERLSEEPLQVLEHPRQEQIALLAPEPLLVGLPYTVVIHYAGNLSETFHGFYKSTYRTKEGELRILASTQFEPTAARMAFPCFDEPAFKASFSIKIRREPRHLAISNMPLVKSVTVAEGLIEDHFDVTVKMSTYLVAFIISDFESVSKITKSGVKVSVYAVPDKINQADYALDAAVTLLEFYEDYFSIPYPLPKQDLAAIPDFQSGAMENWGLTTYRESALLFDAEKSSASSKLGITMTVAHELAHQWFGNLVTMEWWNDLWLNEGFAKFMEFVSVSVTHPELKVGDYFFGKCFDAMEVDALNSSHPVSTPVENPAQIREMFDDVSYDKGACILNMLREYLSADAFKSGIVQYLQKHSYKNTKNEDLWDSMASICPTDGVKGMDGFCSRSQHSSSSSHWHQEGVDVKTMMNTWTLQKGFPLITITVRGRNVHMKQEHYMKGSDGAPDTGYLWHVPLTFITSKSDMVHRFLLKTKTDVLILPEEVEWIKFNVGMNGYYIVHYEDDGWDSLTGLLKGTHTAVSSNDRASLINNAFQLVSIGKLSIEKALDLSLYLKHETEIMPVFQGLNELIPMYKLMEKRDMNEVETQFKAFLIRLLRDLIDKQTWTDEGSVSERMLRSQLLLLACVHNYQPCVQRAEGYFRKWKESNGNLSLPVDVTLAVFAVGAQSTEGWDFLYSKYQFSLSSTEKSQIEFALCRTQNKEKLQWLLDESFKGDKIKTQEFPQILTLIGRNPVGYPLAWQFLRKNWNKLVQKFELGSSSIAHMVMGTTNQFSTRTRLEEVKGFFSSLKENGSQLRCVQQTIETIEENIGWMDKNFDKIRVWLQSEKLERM
# SIRT5 block – inhibitors of human sirtuin-5 desuccinylase; AID 652115; Purified SirT5, succinyl-peptide AMC, trypsin-coupled fluorescence; 330,000 compounds, 1.1% hits; inhibition, % at 15 µM; in the data active = inhibition above about 15%
# DENV2 CPE – DENV2-induced cell death inhibition; DENV2-infected cells, cytopathic effect rescue, plate reader; CPE inhibition, % at 9.99 µM; 350,000 compounds, 1.7% hits; AID 651640; in the data active = CPE inhibition above about 20%, passing the limit was not always enough; tested in BHK-21 cells;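 note: 0% = median of neutral control wells and 100% = median of positive control wells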
# PglD DTNB – inhibitors of Campylobacter jejuni PglD acetyltransferase | inhibition, % at 12.5 µM | purified PglD enzyme, DTNB colorimetric CoA detection | 360,000 compounds, 0.098% hits; in the data active = inhibition above about 16%, passing the limit was not always enough
# E-selectin induc – E-selectin induction on HUVECs | activation, % at 7.58 µM | AID 686992 | P16581 | HUVEC E-selectin immunofluorescence imaging; normalized: neutral wells 0, TNF-alpha wells 100 | 260,000 compounds, 0.37% hits;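 active = mean E-selectin-positive cell signal at least 10% of the positive control, reached in at least 60% of replicates, without over 20% cell loss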
#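 Test system: HUVEC | Signal: Immunofluorescence imaging | Read-out: Percent E-selectin-positive cells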
# * = called active by the depositor; . = not tested or not shown.
SMILES,ERAP1 HTS inh,SIRT5 block,DENV2 CPE,PglD DTNB,E-selectin induc
C[C@H]1[C@@H]2C[C@@]3(O[C@H](c4ccccn4)N=C3C[C@@H]1c1ccccc1)N(Cc1ccncc1)C2=O,-0.3,.,-2.9,.,0.2
O=S(=O)(NC[C@@H]1CC[C@H]2[C@H](CN2Cc2cccc(-c3ccccn3)c2)O1)c1ccccc1,-4.7,18.0*,6.2,.,.
CC(C)(C)c1ccc(/C=N/NC(=O)CN2CCS(=O)(=O)CC2)cc1,0.4,-2.1,-0.6,-1.7,0.1
C[C@@H]1CCCCO[C@@H](CN(C)C(=O)Nc2ccc(C(F)(F)F)cc2)[C@H](C)CN([C@@H](C)CO)C(=O)c2cc(NC(=O)Nc3ccc4c(c3)OCO4)ccc2O1,-0.4,15.5*,-3.2,-0.4,0.1
C[C@H](CO)N1C[C@H](C)[C@H](CN(C)S(=O)(=O)c2cccs2)Oc2c(NC(=O)CCCCCC(=O)Nc3ccccc3N)cccc2C1=O,2.1,9.2,22.3*,.,0.0
COCC(=O)Nc1ccc2c(c1)C(=O)N(C)C[C@@H](OC)[C@@H](C)CN(C(=O)COC)[C@@H](C)CO2,0.0,1.1,3.2,2.8,-0.2
O=C(N[C@H]1CC[C@@H](CC(=O)N2CCCCC2)O[C@@H]1CO)c1ccccn1,-0.1,-5.0,-7.9,3.0,-0.4
Cc1cccc(NC(=O)CNC(=O)Cn2ncc(Cl)c(Cl)c2=O)c1C,.,.,.,-2.5,.
COc1ccc2c3c([nH]c2c1)[C@@H](CO)N(Cc1ccccc1Cl)CC31CN(C(=O)C2CC2)C1,3.9,-2.4,23.2*,.,1.6
N#Cc1ccc(S(=O)(=O)N2CCN(c3ncccn3)CC2)cc1,3.5,-2.5,-3.0,.,-0.2
O=C(COC(=O)Cc1cn2ccsc2n1)NC12CC3CC(CC(C3)C1)C2,.,.,.,-7.9,.
COc1ccccc1NC(=O)Nc1ccc2c(c1)C(=O)N(C)C[C@@H](OC)[C@H](C)CN(Cc1ccccc1Cl)[C@H](C)CO2,-0.7,-0.8,28.4*,-2.6,0.0
O=C(O)c1cc(N2C(=O)C3CCCCC3C2=O)ccc1NCc1cccnc1 (stereo unspecified),2.0,21.3*,3.1,.,10.9
COc1cccc(NC(=O)CC(=O)c2ccccc2)c1,1.3,-0.4,-4.9,13.1,.
CCOc1ccc(NS(=O)(=O)c2c(C)nc3sccn3c2=O)cc1,1.5,1.0,15.2,-4.2,-0.5
O=C(COc1cccc2ccccc12)N1CCN(c2ccccn2)CC1,-1.0,17.8*,-2.8,-3.7,.
O=C(O)c1c2c(nc3ccccc13)/C(=C/c1cccc([N+](=O)[O-])c1)CCC2,-3.4,97.1*,-1.9,8.6,.
CCS(=O)(=O)N1Cc2ccccc2CC1C(=O)Nc1ccc(F)c(F)c1F (stereo unspecified),2.9,1.2,0.9,5.4,.
C[C@H]1CN([C@@H](C)CO)C(=O)c2cccc(NC(=O)C3CCCCC3)c2O[C@H]1CN(C)C(=O)Nc1ccc(C(F)(F)F)cc1,1.1,8.4,26.8*,-0.9,0.5
COc1ccc(-c2nc3ccc(C)cn3c2Cc2cccc(F)c2)cc1OC,-2.1,-6.9,33.0*,3.6,0.2
CCC(C)(C)NC(=O)Cn1c(=O)oc2cc(S(=O)(=O)N3CC(C)CC(C)C3)ccc21 (stereo unspecified),0.4,-2.1,0.6,1.5,-0.4
Cc1ccc(S(=O)(=O)Nc2ccc3c(c2)C(=O)N([C@@H](C)CO)C[C@H](C)[C@@H](CN(C)C(=O)Nc2cccc4ccccc24)O3)cc1,-1.2,-3.8,1.3,-1.8,-0.3
C[C@@H]1CN([C@@H](C)CO)S(=O)(=O)c2ccc(C#CC(C)(C)O)cc2O[C@H]1CN(C)Cc1ccc(F)cc1,2.1,17.8*,0.7,3.5,0.6
COc1cc(-c2cnc3c(NC=O)cc(-c4cccc(C(F)(F)F)c4)cn23)cc(OC)c1OC,-0.7,.,12.6,-5.6,-0.2
Cc1ccc(OCCOCCN2CCCC2)c(Br)c1,-1.4,-2.1,43.7*,9.4,.
SMILES,ERAP1 HTS inh,SIRT5 block,DENV2 CPE,PglD DTNB,E-selectin induc
Cc1cccc(NC(=O)Cn2c(=O)n(CC3CCCO3)c(=O)c3ccccc32)c1 (stereo unspecified),0.4,-1.1,0.1,7.1,.
CO[C@@H]1CN(C)C(=O)c2cc(NC(=O)NC(C)C)ccc2OC[C@H](C)N(Cc2ccccn2)C[C@@H]1C,-0.1,-1.4,73.5*,-0.8,0.0
CCOc1ccc(C(=O)COC(=O)C2CCN(c3ccc(C(F)(F)F)cn3)CC2)cc1,1.3,-5.5,74.0*,4.1,0.5
CCS(=O)(=O)N1CCCCN2[C@H](CO)[C@H](c3ccc(-c4ccccc4)cc3)[C@H]2C1,0.3,2.9,-14.8,1.1,0.0
COC(=O)c1ccc(CSc2nnc(CS(=O)Cc3ccc(Br)cc3)n2-c2ccccc2)cc1 (stereo unspecified),-1.7,18.0*,5.2,1.7,0.3
C[C@H]1CN([C@@H](C)CO)C(=O)c2cccc(NC(=O)CCCCCC(=O)Nc3ccccc3N)c2O[C@@H]1CN(C)C,-1.1,2.3,23.4*,.,7.1
O=C(Nc1ccc(CN2CCOCC2)cc1)c1cc(Br)ccc1Cl,0.1,-2.0,0.9,-0.6,1.0
